How the values were obtained:
RbAp48 [1] = test: Binding of MBD3 N-terminal peptide to RbAp48; conditions: data not shown
[2] = test system: RbAp48 mutants (E126A/E179A; E231A/D248A/N277A/E319A); test: Pulldown of in vitro translated 35S-labeled mutant RbAp48 by biotinylated FOG-1-; type: binding
In short: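 ³⁵S-labeled RbAp48 mutants made by coupled in vitro transcription/translation in rabbit reticulocyte lysate. About 10 μg biotinylated FOG-1-(1–15) on high-capacity streptavidin beads, in Tris pH 7.4, 300 mm NaCl, 0.5% IGEPAL and EDTA-free protease inhibitor. Lysate (15 μl, plus 45 μl ³⁵S-MTA-1 where stated) with 250 μl beads, 1 h, 4 °C. Bare-bead control; 10% input. Five washes; SDS-PAGE and autoradiography.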

RbAp48 [3] = conditions: RbAp48 expressed in a reticulocyte lysate; cited from earlier work

With “MERKRWECPALPQGW [N-terminal peptide derived from MBD3]” the “binding to RbAp48” value (RbAp48 [1]) was “does not bind measurably”.
For “FOG-1-(1–15): chemically synthesized peptide, the 15 N-terminal amino acids of FOG-1”, the “pulldown of E126A/E179A mutant RbAp48 in the presence of MTA-1” value ([2]; 45 μl lysate with 35S-labeled MTA-1 added, Fig. 5B lane 10) is listed as “could be recruited” and the “interaction with RbAp48 in GST pulldown assays” value (RbAp48 [3]) is listed as “can interact”.
For “biotinylated FOG-1-(1–15): FOG-1-(1–15) peptide bearing an N-terminal biotin tag, immobilized on streptavidin”, the “pulldown of quadruple-point mutant RbAp48 (Glu-231, Asp-248, Asn-277, Glu-319)” value ([2]; biotinylated peptide on streptavidin beads, Fig. 5A) was “disrupts binding”.
